Measurements taken from ChEMBL document CHEMBL3046951, “Volatile constituents from the leaves of Callicarpa japonica Thunb. and their antibacterial activities” (2004).

How the values were obtained:
Assay type in all cases: functional
Listeria monocytogenes = experiment: Antimicrobial activity against Listeria monocytogenes ATCC 19111 assessed as growth inhibition rate at 3.8 mg/l after 72 hr by spectrophotometry; details: ATCC 19111, 72 h, read-out: GI
How it was run: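 L. monocytogenes was grown at 30 °C in tryptic soy broth, subcultured for 18 h, and exposed to pure volatile compounds (>95% purity). Growth was followed by Bioscreen C optical density every 24 h for 72 h against a 10% Tween 80 control.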

Vibrio parahaemolyticus = experiment: Antimicrobial activity against Vibrio parahaemolyticus ATCC 33844 assessed as growth inhibition rate at 3.8 mg/l after 72 hr by spectrophotometry; details: ATCC 33844, 72 h, read-out: GI
Salmonella typhimurium = experiment: Antimicrobial activity against Salmonella enterica subsp. enterica serovar Typhimurium ATCC 14028 assessed as growth inhibition rate at 3.8 mg/l after 72 hr by spectrophotometry; details: ATCC 14028, 72 h, read-out: GI
How it was run: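 Salmonella Typhimurium ATCC 14028 grown in nutrient broth at 30 °C, precultured 24 h, then subcultured 1:100 for 18 h before testing. Single volatile compounds (>95% pure) were added. OD was read every 24 h over 72 h in a Bioscreen C, with 10% Tween 80 as the comparison control.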

Escherichia coli = experiment: Antimicrobial activity against Escherichia coli O157:H7 ATCC 43894 assessed as growth inhibition rate at 3.8 mg/l after 72 hr by spectrophotometry; details: O157:H7 ATCC 43894, 72 h, read-out: GI
Staphylococcus aureus = experiment: Antimicrobial activity against Staphylococcus aureus ATCC 25923 assessed as growth inhibition rate at 3.8 mg/l after 72 hr by spectrophotometry; details: ATCC 25923, 72 h, read-out: GI
Bacillus cereus = experiment: Antimicrobial activity against Bacillus cereus ATCC 11778 assessed as growth inhibition rate at 3.8 mg/l after 72 hr by spectrophotometry; details: ATCC 11778, 72 h, read-out: GI
How it was run: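 Pure volatile compounds (purity >95%; one at 90%) were tested against B. cereus ATCC 11778. The strain was grown at 30 °C in nutrient broth for 24 h, then subcultured for 18 h. Optical density was read in a Bioscreen C every 24 h for 72 h, with 10% Tween 80 as the control.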

C=CC(C)(O)CCC=C(C)C (stereo unspecified) [LINALOOL]
inhibition of growth at 3.8 µg/mL (Listeria monocytogenes): 0.6%
inhibition of growth at 3.8 µg/mL (Vibrio parahaemolyticus): 0%
inhibition of growth at 3.8 µg/mL (Salmonella typhimurium): 8.2%
inhibition of growth at 3.8 µg/mL (Escherichia coli): 2.1%
inhibition of growth at 3.8 µg/mL (Staphylococcus aureus): 2.6%
inhibition of growth at 3.8 µg/mL (Bacillus cereus): 8.6%
